# ChEMBL document CHEMBL4376814, “Novel cyclin-dependent kinase 9 (CDK9) inhibitor with suppression of cancer stemness activity against non-small-cell lung cancer” (Eur J Med Chem, 2019)
# Activity calls are given as the source filed them. The rule behind the calls is not given here.
# How the values were obtained:
# [1] = tested on: NCI-H1299; test: Inhibition of colony formation in human H1299 cells after 12 days by crystal violet staining based assay; type: functional, cell-based
# Outline: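 Cells exposed to compound, then washed, trypsinized and reseeded at 300 cells per well in 6-well plates. Colonies grew 10-14 days (legend: 12 days), were fixed in methanol 30 min, stained overnight with 0.5% crystal violet and imaged.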
# [2] = tested on: NCI-H1299; test: Induction of cell cycle arrest in human H1299 cells assessed as reduction in accumulation of cells at S phase at 1 uM after 24 hrs by propidium iodide/RNase staining based flow cytometric analysis (reference value: 24.5%); type: functional; set-up: scale not given: the % may be the effect or the level left
# Outline: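 A549 and H1299 plated at 5×10^5 cells/mL in 6-well plates, treated after adherence for 24 h. Washed with PBS, fixed overnight in ice-cold 75% ethanol, stained with propidium iodide plus RNase A for 30 min at 37 °C, analysed by flow cytometry for phase distribution. Means ± SD, three independent experiments.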
# [3] = tested on: NCI-H1299; test: Downregulation of OCT4 in human H1299 cells at 0.25 to 1 uM by Western blot analysis; type: functional, cell-based
# [4] = Intrinsic clearance in Beagle dog liver microsomes at 2 uM in presence of NADPH measured up to 1 hr by HPLC analysis; type: ADME, Canis lupus familiaris, Microsome
# [5] = target: 5'-AMP-activated protein kinase catalytic subunit alpha-2 (Homo sapiens) (UniProt P54646); test: Inhibition of full length recombinant human AMPK alpha2 at 1 uM using AMARAASAAALARRR as substrate measured after 40 mins in presence of [gamma33P]ATP by scintillation counting method relative to control
# 5'-AMP-activated protein kinase catalytic subunit alpha-2 (Homo sapiens), sequence (P54646 whole entry, looked up): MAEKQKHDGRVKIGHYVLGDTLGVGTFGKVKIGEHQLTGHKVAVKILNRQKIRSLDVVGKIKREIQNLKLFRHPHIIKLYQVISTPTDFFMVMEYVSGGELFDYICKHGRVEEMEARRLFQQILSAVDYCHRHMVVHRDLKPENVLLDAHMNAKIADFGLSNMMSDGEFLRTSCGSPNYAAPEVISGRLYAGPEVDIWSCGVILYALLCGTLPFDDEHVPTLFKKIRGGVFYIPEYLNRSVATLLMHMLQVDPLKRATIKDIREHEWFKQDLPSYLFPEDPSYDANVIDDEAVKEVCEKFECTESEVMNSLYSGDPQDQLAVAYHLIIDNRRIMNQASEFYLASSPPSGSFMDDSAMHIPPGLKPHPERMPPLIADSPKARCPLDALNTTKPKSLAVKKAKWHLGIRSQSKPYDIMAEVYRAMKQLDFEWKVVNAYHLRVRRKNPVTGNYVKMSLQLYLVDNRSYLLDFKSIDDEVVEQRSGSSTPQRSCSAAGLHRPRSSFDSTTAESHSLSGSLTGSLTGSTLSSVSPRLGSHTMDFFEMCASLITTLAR
# [6] = target: Dual specificity mitogen-activated protein kinase kinase 3 (Homo sapiens) (UniProt P46734); test: Inhibition of human MKK3 at 1 uM by radiometric method relative to control
# Outline: (§1)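 Percent inhibition of kinase activity at a single compound concentration, measured by the outsourced Eurofins KinaseProfiler panel. Values are the mean of two independent experiments.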
# [7] = target: NUAK family SNF1-like kinase 2 (Homo sapiens) (UniProt Q9H093); test: Inhibition of recombinant full-length human NUAK2 at 1 uM using KKKVSRSGLYRSPSMPENLNRPR as substrate measured after 40 mins in presence of [gamma33P]ATP by scintillation counting method relative to control
# [8] = target: Serine/threonine-protein kinase PAK 4 (Homo sapiens) (UniProt O96013); test: Inhibition of recombinant human PAK4 (295 to end residues) at 1 uM using myelin basic protein as substrate measured after 40 mins in presence of [gamma33P]ATP by scintillation counting method relative to control
# [9] = target: Eukaryotic translation initiation factor 2-alpha kinase 3 (Homo sapiens) (UniProt Q9NZJ5); test: Inhibition of recombinant human PEK (536 to end residues) at 1 uM using RSRSRSRSRSRSR as substrate measured after 40 mins in presence of [gamma33P]ATP by scintillation counting method relative to control
# [10] = tested on: Phosphorylase b kinase gamma catalytic chain, liver/testis isoform (Homo sapiens), P15735 [F290L]; test: Inhibition of recombinant human PhKG2 F290L mutant (1 to 301 residues) at 1 uM using KKLNRTLSFAEPG as substrate measured after 40 mins in presence of [gamma33P]ATP by scintillation counting method relative to control
# [11] = target: Serine/threonine-protein kinase DCLK3 (Homo sapiens) (UniProt Q9C098); test: Inhibition of recombinant human DCAMKL3 (345 to end residues) at 1 uM using KKLNRTLSFAEPG as substrate measured after 40 mins in presence of [gamma33P]ATP by scintillation counting method relative to control
# [12] = target: Dual specificity tyrosine-phosphorylation-regulated kinase 3 (Homo sapiens) (UniProt O43781); test: Inhibition of recombinant full-length human DYRK3 at 1 uM using RRRFRPASPLRGPPK as substrate measured after 40 mins in presence of [gamma33P]ATP by scintillation counting method relative to control
# [13] = target: Serine/threonine-protein kinase D3 (Homo sapiens) (UniProt O94806); test: Inhibition of recombinant full-length human PKD3 at 1 uM using KKLRRTLSVA as substrate measured after 40 mins in presence of [gamma33P]ATP by scintillation counting method relative to control
# [14] = target: Serine/threonine-protein kinase N2 (Homo sapiens) (UniProt Q16513); test: Inhibition of human PRK2 (501 to end residues) at 1 uM using AKRRRLSSLRA as substrate measured after 40 mins in presence of [gamma33P]ATP by scintillation counting method relative to control
# Serine/threonine-protein kinase N2 (Homo sapiens), sequence (Q16513 whole entry, looked up): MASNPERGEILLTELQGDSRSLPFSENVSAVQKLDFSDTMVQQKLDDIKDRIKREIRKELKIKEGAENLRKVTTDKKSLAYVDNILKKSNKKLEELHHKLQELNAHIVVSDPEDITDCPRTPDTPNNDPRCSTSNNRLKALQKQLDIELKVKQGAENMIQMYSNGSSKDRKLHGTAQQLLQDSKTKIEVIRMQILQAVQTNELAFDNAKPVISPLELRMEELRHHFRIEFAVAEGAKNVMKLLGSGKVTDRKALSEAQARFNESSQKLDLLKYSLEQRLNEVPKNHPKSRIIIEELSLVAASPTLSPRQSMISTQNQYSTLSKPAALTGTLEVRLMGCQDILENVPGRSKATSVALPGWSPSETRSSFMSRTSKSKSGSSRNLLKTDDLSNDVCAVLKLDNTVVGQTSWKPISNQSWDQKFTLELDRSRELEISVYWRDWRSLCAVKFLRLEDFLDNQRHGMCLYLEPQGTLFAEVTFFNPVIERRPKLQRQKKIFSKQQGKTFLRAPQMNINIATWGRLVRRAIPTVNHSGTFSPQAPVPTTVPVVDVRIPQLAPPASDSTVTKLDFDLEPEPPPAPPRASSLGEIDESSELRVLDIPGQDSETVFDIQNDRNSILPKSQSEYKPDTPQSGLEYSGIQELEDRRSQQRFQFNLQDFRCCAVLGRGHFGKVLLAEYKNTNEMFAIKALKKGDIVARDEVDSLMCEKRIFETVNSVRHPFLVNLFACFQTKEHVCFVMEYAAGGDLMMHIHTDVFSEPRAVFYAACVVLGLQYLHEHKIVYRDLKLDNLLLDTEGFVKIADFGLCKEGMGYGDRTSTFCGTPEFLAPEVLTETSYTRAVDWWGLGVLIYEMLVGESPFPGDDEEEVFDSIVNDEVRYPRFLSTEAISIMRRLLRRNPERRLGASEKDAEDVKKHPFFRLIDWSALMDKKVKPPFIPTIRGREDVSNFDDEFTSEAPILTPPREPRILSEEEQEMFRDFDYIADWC
# Outline: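 Single-point inhibition at 1 µM was measured in the Eurofins KinaseProfiler panel. Values are the mean of two independent experiments.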
# [15] = target: Receptor-interacting serine/threonine-protein kinase 1 (Homo sapiens) (UniProt Q13546); test: Inhibition of human RIPK1 (8 to 322 residues) at 1 uM using myelin basic protein as substrate measured after 120 mins in presence of [gamma33P]ATP by scintillation counting method relative to control; outline: as §1
# [16] = target: Tyrosine-protein kinase Fgr (Homo sapiens) (UniProt P09769); test: Inhibition of recombinant human FGR (2 to end residues) at 1 uM using poly(Glu, Tyr) 4:1 as substrate measured after 40 mins in presence of [gamma33P]ATP by scintillation counting method relative to control
# Tyrosine-protein kinase Fgr (Homo sapiens), sequence (P09769 2-529 limits assumed): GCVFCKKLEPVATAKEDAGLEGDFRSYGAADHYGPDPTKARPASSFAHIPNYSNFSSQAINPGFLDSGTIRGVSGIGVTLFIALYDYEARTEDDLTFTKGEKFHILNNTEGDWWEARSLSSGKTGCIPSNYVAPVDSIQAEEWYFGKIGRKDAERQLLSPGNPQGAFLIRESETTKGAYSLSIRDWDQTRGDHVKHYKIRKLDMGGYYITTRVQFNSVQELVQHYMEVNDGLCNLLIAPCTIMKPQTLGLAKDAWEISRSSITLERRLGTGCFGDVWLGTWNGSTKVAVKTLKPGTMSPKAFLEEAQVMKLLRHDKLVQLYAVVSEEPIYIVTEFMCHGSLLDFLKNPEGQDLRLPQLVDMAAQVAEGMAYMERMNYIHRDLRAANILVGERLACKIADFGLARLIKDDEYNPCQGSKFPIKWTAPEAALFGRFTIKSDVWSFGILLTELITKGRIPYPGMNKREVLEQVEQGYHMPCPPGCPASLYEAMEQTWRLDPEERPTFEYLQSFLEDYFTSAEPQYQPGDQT
# [17] = target: Tyrosine-protein kinase HCK (Homo sapiens) (UniProt P08631); test: Inhibition of recombinant human activated HCK (230 to 497 residues) at 1 uM using GGMEDIYFEFMGGKKK as substrate measured after 40 mins in presence of [gamma33P]ATP by scintillation counting method relative to control
# [18] = target: Homeodomain-interacting protein kinase 3 (Homo sapiens) (UniProt Q9H422); test: Inhibition of recombinant human HIPK3 (161 to 562 residues) at 1 uM using myelin basic protein as substrate measured after 40 mins in presence of [gamma33P]ATP by scintillation counting method relative to control
# [19] = target: Insulin receptor-related protein (Homo sapiens) (UniProt P14616); test: Inhibition of recombinant human IRR (943 to 1266 residues) at 1 uM using myelin basic protein as substrate measured after 40 mins in presence of [gamma33P]ATP by scintillation counting method relative to control
# [20] = target: High affinity nerve growth factor receptor (Homo sapiens) (UniProt P04629); test: Inhibition of recombinant human TRKA (440 to end residues) at 1 uM using KKKSPGEYVNIEFG as substrate measured after 40 mins in presence of [gamma33P]ATP by scintillation counting method relative to control
# [21] = target: Serine/threonine-protein kinase ULK3 (Homo sapiens) (UniProt Q6PHR2); test: Inhibition of recombinant full-length human ULK3 at 1 uM using casein as substrate measured after 40 mins in presence of [gamma33P]ATP by scintillation counting method relative to control
# Serine/threonine-protein kinase ULK3 (Homo sapiens), sequence (Q6PHR2 whole entry): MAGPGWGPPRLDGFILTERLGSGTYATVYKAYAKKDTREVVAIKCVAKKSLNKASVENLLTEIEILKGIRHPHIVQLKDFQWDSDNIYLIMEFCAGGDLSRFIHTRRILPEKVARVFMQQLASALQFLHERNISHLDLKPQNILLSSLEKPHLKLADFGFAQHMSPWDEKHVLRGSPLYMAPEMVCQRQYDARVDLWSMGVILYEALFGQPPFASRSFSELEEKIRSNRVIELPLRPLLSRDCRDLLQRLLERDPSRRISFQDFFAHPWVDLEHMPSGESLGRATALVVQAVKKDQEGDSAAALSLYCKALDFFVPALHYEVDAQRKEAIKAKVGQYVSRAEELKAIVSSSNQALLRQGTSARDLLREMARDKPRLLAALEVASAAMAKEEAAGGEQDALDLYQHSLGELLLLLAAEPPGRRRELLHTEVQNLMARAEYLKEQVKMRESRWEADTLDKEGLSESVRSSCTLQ
# [22] = target: Leucine-rich repeat serine/threonine-protein kinase 2 (Homo sapiens) (UniProt Q5S007); test: Inhibition of recombinant human LRRK2 (970 to end residues) at 1 uM using RLGRDKYKTLRQIRQ as substrate measured after 40 mins in presence of [gamma33P]ATP by scintillation counting method relative to control
# Leucine-rich repeat serine/threonine-protein kinase 2 (Homo sapiens), sequence (Q5S007 whole entry): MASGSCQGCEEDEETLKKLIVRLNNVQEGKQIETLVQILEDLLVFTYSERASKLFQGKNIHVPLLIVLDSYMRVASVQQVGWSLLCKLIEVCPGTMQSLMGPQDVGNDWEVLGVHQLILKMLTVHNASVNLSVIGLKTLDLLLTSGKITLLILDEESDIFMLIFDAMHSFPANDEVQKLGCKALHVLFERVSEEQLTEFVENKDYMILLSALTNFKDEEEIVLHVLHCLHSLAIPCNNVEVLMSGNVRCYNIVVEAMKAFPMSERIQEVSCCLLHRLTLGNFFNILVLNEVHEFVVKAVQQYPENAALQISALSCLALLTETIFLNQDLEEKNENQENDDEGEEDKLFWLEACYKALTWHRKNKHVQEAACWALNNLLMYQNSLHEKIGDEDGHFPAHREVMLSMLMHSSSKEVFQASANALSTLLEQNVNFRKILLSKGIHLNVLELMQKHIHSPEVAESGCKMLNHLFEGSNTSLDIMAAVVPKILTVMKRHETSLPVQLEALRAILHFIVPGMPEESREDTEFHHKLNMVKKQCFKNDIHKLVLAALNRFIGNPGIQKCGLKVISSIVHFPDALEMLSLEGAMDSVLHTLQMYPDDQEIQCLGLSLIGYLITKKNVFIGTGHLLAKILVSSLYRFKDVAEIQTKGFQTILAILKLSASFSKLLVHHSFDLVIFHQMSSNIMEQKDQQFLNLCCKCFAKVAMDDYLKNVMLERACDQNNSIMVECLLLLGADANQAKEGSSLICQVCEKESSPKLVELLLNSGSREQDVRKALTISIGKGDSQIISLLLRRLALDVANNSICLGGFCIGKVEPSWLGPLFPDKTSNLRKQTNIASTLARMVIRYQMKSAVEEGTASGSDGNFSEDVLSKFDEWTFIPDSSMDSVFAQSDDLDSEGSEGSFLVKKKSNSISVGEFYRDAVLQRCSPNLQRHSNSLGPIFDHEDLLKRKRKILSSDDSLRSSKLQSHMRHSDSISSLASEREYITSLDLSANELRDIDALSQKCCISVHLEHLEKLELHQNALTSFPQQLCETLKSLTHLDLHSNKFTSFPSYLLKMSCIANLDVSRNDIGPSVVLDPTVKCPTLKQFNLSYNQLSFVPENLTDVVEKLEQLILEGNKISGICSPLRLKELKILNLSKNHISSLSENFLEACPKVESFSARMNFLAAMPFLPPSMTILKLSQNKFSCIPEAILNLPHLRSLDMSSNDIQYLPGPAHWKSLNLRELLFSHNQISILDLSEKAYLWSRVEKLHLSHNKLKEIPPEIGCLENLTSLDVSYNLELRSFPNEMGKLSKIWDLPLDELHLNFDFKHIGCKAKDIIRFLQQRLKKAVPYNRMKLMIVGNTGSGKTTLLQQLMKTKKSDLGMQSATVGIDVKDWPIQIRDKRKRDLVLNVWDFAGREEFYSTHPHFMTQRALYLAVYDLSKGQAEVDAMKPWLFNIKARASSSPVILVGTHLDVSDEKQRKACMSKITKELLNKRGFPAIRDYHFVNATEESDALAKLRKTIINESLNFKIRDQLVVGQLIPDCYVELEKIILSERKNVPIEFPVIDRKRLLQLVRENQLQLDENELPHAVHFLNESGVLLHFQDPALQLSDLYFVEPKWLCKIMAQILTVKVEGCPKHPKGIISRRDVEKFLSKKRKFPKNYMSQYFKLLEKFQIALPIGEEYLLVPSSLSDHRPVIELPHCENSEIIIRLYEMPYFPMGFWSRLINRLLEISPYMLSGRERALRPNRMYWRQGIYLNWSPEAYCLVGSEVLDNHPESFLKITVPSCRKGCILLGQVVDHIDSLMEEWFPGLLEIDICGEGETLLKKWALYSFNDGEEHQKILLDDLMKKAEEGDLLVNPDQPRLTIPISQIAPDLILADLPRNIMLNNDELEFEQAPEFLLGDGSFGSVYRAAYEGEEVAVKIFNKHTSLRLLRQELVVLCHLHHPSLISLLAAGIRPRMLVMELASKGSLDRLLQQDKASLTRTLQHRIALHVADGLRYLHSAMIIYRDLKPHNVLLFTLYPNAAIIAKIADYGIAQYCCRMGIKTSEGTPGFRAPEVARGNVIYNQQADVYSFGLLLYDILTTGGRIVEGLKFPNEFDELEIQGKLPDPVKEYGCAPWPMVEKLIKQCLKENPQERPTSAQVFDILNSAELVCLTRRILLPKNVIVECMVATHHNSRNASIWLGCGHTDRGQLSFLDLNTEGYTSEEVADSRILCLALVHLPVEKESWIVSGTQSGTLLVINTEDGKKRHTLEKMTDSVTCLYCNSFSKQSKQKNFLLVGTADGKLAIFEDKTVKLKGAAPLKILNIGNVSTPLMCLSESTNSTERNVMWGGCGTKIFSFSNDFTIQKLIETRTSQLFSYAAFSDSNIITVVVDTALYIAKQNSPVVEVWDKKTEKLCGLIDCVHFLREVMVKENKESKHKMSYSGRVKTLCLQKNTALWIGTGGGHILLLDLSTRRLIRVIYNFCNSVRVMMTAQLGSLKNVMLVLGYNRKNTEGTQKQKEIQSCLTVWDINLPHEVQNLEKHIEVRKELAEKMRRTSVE
compound,measurement,setting,value
CN(C)C(=O)c1cc2cnc(Nc3ccc(NC(=O)CCCCCCCN=C=S)cc3)nc2n1C1CCCC1,inhibition,[1],Dose-dependent effect
same,Activity,[2],11.2%
same,Activity,[3],Active
same,CLH,[4],87 µL/min/mg
same,inhibition,[5],20%
same,inhibition,[6],23%
same,inhibition,[7],66%
same,inhibition,[8],10%
same,inhibition,[9],6%
same,inhibition,[10],28%
same,inhibition,[11],9%
same,inhibition,[12],17%
same,inhibition,[13],15%
same,inhibition,[14],11%
same,inhibition,[15],37%
same,inhibition,[16],66%
same,inhibition,[17],5%
same,inhibition,[18],26%
same,inhibition,[19],3%
same,inhibition,[20],77%
same,inhibition,[21],9%
same,inhibition,[22],8%
